The source of these data is PubChem BioAssay AID2445 (The Scripps Research Institute Molecular Screening Center, 2010).

The campaign covered roughly 320,000 compounds. About 200 (0.062%) were called active. Many of the other results were omitted from the sample, so actives are more common in it than they were. Values without a mark were called inactive.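 The calls were made as follows: active = activation above that plate's cutoff, the mean activation of tested compounds plus 3 SD (cut at about 6.6% in these data, passing the limit was not always enough); inactive = the rest.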

Sequence of Oxytocin receptor (Homo sapiens) (P30559 whole entry, looked up): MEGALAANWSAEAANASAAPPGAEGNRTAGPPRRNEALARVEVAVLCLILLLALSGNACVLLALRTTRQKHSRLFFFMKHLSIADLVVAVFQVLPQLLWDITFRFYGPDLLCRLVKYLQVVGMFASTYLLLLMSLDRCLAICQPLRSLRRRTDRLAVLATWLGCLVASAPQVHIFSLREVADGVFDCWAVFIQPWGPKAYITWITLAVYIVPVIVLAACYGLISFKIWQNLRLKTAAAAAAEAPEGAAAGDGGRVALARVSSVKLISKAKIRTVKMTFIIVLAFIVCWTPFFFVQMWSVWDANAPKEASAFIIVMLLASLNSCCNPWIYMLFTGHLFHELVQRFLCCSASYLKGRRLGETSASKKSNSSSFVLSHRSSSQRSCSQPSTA

This test addresses Oxytocin receptor (Homo sapiens) (UniProt P30559). Kind of test: human OXTR potentiators, primary screen, fluorescence, CHO-OTR cells, Fluo-8 calcium (AID 2445).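 Also: 100% uses oxytocin at 75 nM as the full agonist control.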 Conditions: Fluo-8 calcium fluorescence, potentiator mode, at 3 µM, stronger effect = higher value, 0% = oxytocin EC15, 100% = EC100. The method in brief: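 Assay system: CHO cell line stably expressing human OTR. Reagent: EC15 oxytocin agonist. Dosing: single dose, 3.0 µM nominal final compound concentration. Timing: compound 6 min at room temperature before oxytocin, 100 s read. Signal: kinetic Fluo-8 calcium fluorescence. Controls: oxytocin EC15 low and EC100 high.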
As to `OC(COc1ccc(F)cc1Cl)CN1CCc2ccccc2C1` (stereo not drawn), the activation was -6.27%.

`C=CCNC(=O)c1ccc2c3n(nc2c1)-c1ccc(C)cc1CO3`: the activation is -15.6%.

Turning to `Nc1ccc(SCCN2C(=O)c3ccccc3C2=O)cc1`, the activation is -2.44%.

`CC(C)Oc1ccccc1C(=O)NC(CO)C(=O)O` (stereo not drawn): the activation is 7%.

For `C[C@H](NC(=O)c1nc[nH]c1C(=O)N[C@@H](C)C(=O)OC(C)(C)C)C(=O)OC(C)(C)C`, the activation was -3.66%.

For `COc1ccc(NC(=O)CCNS(=O)(=O)c2ccc3c(c2)c(=O)n(C)c(=O)n3C)cc1OC`, the activation is -4.46%.

On to `COc1ccc(-c2nc3cnccn3c2NC2CCCCC2)cc1-c1cccc(Cl)c1`, for which the activation was -2.33%.

In the case of `Cc1ccccc1-c1cc(C(=O)NCc2cccs2)n(CC2CC(c3cccnc3)=NO2)n1` (stereo not drawn), the activation is -4.56%.

As to `Cc1cccc(NC(=O)Cn2c(=O)n(Cc3ccccc3)c(=O)c3c(C)c(C)sc32)c1`, the activation is -5.82%.

As for `O=C(COc1cc(Cl)c(Cl)cc1Cl)NC(=O)NC1CCCC1`, the activation was 2.91%.

Regarding `CC1CCC(NS(=O)(=O)c2ccc3c(c2)CC(=O)N3)CC1` (stereo not drawn), the activation was -7.03%.

For `COc1ccc2c(c1)CC[C@@H]1[C@@H]2CC[C@]2(C)C(=O)CC[C@@H]12`, the activation was -6.25%.

On to `CCC(C)[C@H](NC(=O)N1c2ccccc2NC(=O)[C@@H]1C(C)C)C(=O)N[C@@H](Cc1ccccc1)C(=O)O` (stereo partly drawn), for which the activation is -4.93%.

Take `Cc1ccc(S(=O)(=O)Nc2nc(CN3CCOCC3)nc3sc(C)c(C)c23)cc1`: the activation was 4.74%.

Turning to `O=C(O)CCCCOn1ccnc1`, the activation is 3.24%.

Turning to `COc1ccccc1CNS(=O)(=O)CC12CCC(CC1=O)C2(C)C` (stereo not drawn), the activation is -12.6%.

As for `CS(=O)(=O)Nc1ccccc1C(=O)OCC(=O)NC1CC1`, the activation is -5.14%.

Regarding `CCCC(NC(=O)c1ccccc1)c1nc2ccccc2n1Cc1ccc(C(=O)OC)o1` (stereo not drawn), the activation is 4.77%.

Take `CN1CCN(c2ccc(CNS(=O)(=O)c3cccc(F)c3)cc2)CC1`: the activation was -0.68%.

With `COc1ccc(N(C(=O)c2snc(C(N)=O)c2N)C(C(=O)NC2CCCC2)c2ccc(C)o2)c(OC)c1` (stereo not drawn), the activation is -3.04%.

With `O=S(=O)(NCCOc1cccc2cccnc12)c1ccc(F)cc1`, the activation is -8.04%.

Take `Cc1ccc(OCC(O)CN2CCN(CC(O)COc3ccc(C)cc3Cl)CC2)c(Cl)c1` (stereo not drawn): the activation was 12.6% (active).

For the compound `CC1(C)CC(=O)C=C(c2ccc3ncccc3c2)C1`, the activation was -1.73%.

Take `Cc1ccc(NC(=O)COc2coc(CN3CCc4ccccc4C3)cc2=O)cc1Cl`: the activation is -8.11%.

Consider `Cn1c(=O)c2sccc2n(Cc2ccc(Br)cc2)c1=O`, for which the activation was -7.63%.

As to `Cc1nc(-c2ccc(F)cc2)c(CC(=O)N2CCN(S(=O)(=O)c3ccc(F)cc3)CC2)s1`, the activation is -7.74%.

For the compound `Cc1ccc(N2C(=O)C3C(c4ccccc4)(C2=O)C3(c2ccccc2)c2ccccc2)cc1` (stereo not drawn), the activation was -5.54%.

In the case of `Cc1cc(C(=O)OCC(=O)Nc2ccccc2Cl)c(C)o1`, the activation was 1.55%.

With `CCCc1cc(=O)oc2cc(OCC(=O)Nc3ccc(CN4CCOCC4)cc3)c(Cl)cc12`, the activation was 2.03%.

With `CC(C)=CCc1c(O)c(CC=C(C)C)c2occ(-c3ccc(O)cc3)c(=O)c2c1O`, the activation was -5.45%.

Consider `c1ccc2c(-c3nn4nnnc4c4ccccc34)cccc2c1`, for which the activation was -11%.

Turning to `O=C(COC(=O)CCc1nc2ccccc2c(=O)[nH]1)Nc1ccc(N2CCOCC2)cc1`, the activation is -2.47%.

Consider `C=CCN(N=Nc1cccc([N+](=O)[O-])c1)c1cccc([N+](=O)[O-])c1`, for which the activation was -14.2%.

Consider `COc1ccc(S(=O)(=O)N2CCOC2CNC(=O)C(=O)NCc2ccncc2)cc1C` (stereo not drawn), for which the activation is 2.91%.

In the case of `CC(C)(CNC(=O)CNC(=O)C1CCCCC1)N1CCOCC1`, the activation is -6.61%.

On to `CC(=O)c1ccc(OCC(O)CN2CCN(S(=O)(=O)c3cccc(Br)c3)CC2)cc1` (stereo not drawn), for which the activation was -10.6%.

For `COc1cc(OC)cc(C(=O)N[C@H](C(=O)NNC(=O)c2ccc(Br)cc2)C(C)C)c1`, the activation is 0.41%.

As to `Cc1ccc(S(=O)(=O)NCC2CCC(C(=O)N3CCOCC3)CC2)cc1` (stereo not drawn), the activation is -11.8%.
